Columns and labels:
[1] = system: Nucleic Acid; test: Ratio of drug level in liver to plasma in female Sprague-Dawley rat at 10 mg/kg, iv administered as bolus dose measured after 1 hr by liquid scintillation counting analysis; assay type: ADME, organism-based; design: dose 10 mg/kg, route intravenous; settings: other tissue
Method in brief: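 Rats received a single iv bolus of the [35S]-labelled prodrug via tail vein in 25% PEG 400/75% saline, 5 ml/kg. Liver (solubilised homogenate) and plasma (EDTA blood, retro-orbital, just before necropsy) were taken at 1, 4 and 24 h and counted by liquid scintillation. The liver/plasma concentration ratio is the mean at each time point, from nine male and nine female rats.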

[2] = Drug excretion in male Sprague-Dawley rat urine at 10 mg/kg, po administered as single dose measured at 4 to 24 hrs post-dose by liquid scintillation counting analysis; assay type: ADME, organism-based; design: dose 10 mg/kg, route oral; settings: in vivo
Method in brief: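 Single [³⁵S]-prodrug dose to rats, i.v. tail-vein bolus (PEG 400/saline vehicle) or oral gavage (citric acid buffer pH 2.5), 5 ml/kg. Urine and feces collected ~1, 4 and 24 h postdose. Radioactivity counted by liquid scintillation and expressed as % of administered dose. Mean and S.D. from nine rats per sex.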

CO[C@@H]1[C@H](OP(=O)(OC[C@H]2O[C@@H](n3cnc4c(N)ncnc43)C[C@@H]2O)[35S]COC(=O)OC(C)C)[C@@H](CO)O[C@H]1n1ccc(=O)[nH]c1=O (some centres not stated) gave a Ratio [1] of 3.89 and a Drug excretion [2] of 33.73%.

— ChEMBL document CHEMBL3526154, “Metabolism, pharmacokinetics, tissue distribution, and stability studies of the prodrug analog of an anti-hepatitis B virus dinucleoside phosphorothioate” (Drug Metab Dispos, 2012)
